Assay results pooled from the literature.
Compare with care: the assays were run in different laboratories.
Target: MAP kinase-interacting serine/threonine-protein kinase 1 (MKNK1, Homo sapiens, UniProt Q9BUB5)

`CC#CC(=O)N1CCC[C@H]1c1nc(-c2ccc(C(=O)Nc3ccccn3)cc2)c2c(N)nccn12` gave an inhibition of 0% (enzyme activity, inhibitor; 1 µM).
For `C#Cc1cnc(Nc2ccnc(CO)c2)nc1Nc1ccccc1S(C)(=O)=NC#N` (centres unmarked), the remaining signal was 100% (cell-free assay; 1 µM).
For `CCCCC(=O)Nc1ccc(-c2ccc3ncn(CCC)c(=O)c3c2)cn1`, the remaining binding was 100% (binding, competition with immobilised ligand; 0.5 µM).
For `N#Cc1ccc(NC(=O)Nc2ccccc2)cc1`, the remaining binding was 75% (cell-free assay, competition with immobilised ligand; 25 µM).
The remaining binding of `Cc1ccc(NC(=O)c2ccnc(C(F)(F)F)c2)cc1-c1cc(OCCO)nc(N2CCOCC2)c1` is reported as 85% (binding, competition with immobilised ligand; 1 µM).
The remaining binding of `C1=C/COCc2cc(ccc2OCCN2CCCC2)Nc2nccc(n2)-c2cccc(c2)COC/1` is reported as 78% (binding; 0.1 µM).
For `C#Cc1cc(-c2cc(Nc3nc(N[C@@H](C)c4ccc(F)cn4)ncc3Cl)n[nH]2)ccc1C=O`, the inhibition was 9.43% (enzyme activity, inhibitor; 0.2 µM).
For `CN1CCN(C(=O)c2ccc(NC(=O)Nc3ccc(N(C)c4ccnc(Nc5ccc(CS(C)(=O)=O)cc5)n4)cc3)cc2)CC1`, the remaining binding was 65% (binding, competition with immobilised ligand; 1 µM).
For `CC(C)S(=O)(=O)c1ccc2nccc(Nc3ccc4sc(C5CCCC5)nc4c3)c2c1`, the activity vs control was 106% (enzyme activity, inhibitor; 1 µM).
With `COc1ccc2oc(-c3ccc4nc(N)oc4c3)c/c(=N\c3ccccc3NC(=O)CCN)c2c1` the remaining binding was 107% (binding; 1 µM).
With `CO[C@@H]1[C@H](N(C)C(=O)c2ccccc2)C[C@H]2O[C@]1(C)n1c3ccccc3c3c4c(c5c6ccccc6n2c5c31)C(=O)NC4` the inhibition was 20% (enzyme activity, inhibitor; 1 µM).
